Experimental data published in PMC3320048 (Angiogenesis, 2011).
Where a SMILES comes first, the peptide text is derived from it. Bridges are numbered along the chain shown (N, C = ends). Where no end group is shown, it is not given here.

Columns and labels:
proliferating HUVEC = assay: Cytotoxicity assay; format: cell-based
[1] = system: neonatal human dermal fibroblasts (NHDF); assay: LDH release in fibroblasts; format: cell-based; settings: 150 μg/ml, 24 hours, 37°C
Procedure, shortened: (§1)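 Cells were grown at 37°C in humidified 5% CO2 and treated at about 50% confluence. Test compound (2 mg/ml stock in H2O) was added at 150 μg/ml in 2% FBS for 24 h at 37°C. LDH release was read with a commercial kit and normalised to background death in untreated cells. 0.1% (v/v) Triton X-100 defined maximal release.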

[2] = system: human bladder epithelial cells (HBEC); assay: LDH release in epithelial cells; format: cell-based; settings: 150 μg/ml, 24 hours, 37°C
Procedure, shortened: as §1

CLIC1 = CLIC1 (Homo sapiens, UniProt O00299); assay: Saturation binding assay
Procedure, shortened: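 Copper-coated microtiter wells were coated with 2 μg/ml purified His-tagged human CLIC1. Wells were incubated 1 h at room temperature with varying concentrations of carboxyfluorescein-labelled peptide in TBS with 200 mM n-octyl-β-D-glucoside and 1 mM CaCl2. After TBS washes, fluorescence was read at ex 485/em 520. Signal from His-tagged nucleolin-coated wells was subtracted as non-specific binding. Kd was derived from the binding curves.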

[3] = system: DU145 subcutaneous xenografts; assay: DU145 tumor treatment study; format: in vivo, mice; settings: 300 μg i.p. 3x/week
Procedure, shortened: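 Male athymic nude mice carried 2-week-old subcutaneous DU145 flank xenografts averaging 40 mm3 at the start. They received carrier or test compound (300 μg) intraperitoneally three times per week. Tumour volume was measured with calipers at each treatment time point, and mice were weighed on day 15. Groups were compared by unpaired two-tailed t test or one-way ANOVA with Tukey post hoc test.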

HUVEC [4] = assay: Western blot of cytosolic fractions for LC3 and cathepsins; format: cell-based, human
Procedure, shortened: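 Cytosolic fractions came from treated HUVEC using a subcellular fractionation kit. Proteins were resolved by SDS-PAGE, blotted to PVDF and checked for equal loading with 0.05% Ponceau S. Blots were blocked in 5% milk or BSA, probed overnight at 4°C for cathepsin C, cathepsin D and LC3B, and detected by peroxidase secondary antibodies with ECL. Lysosomes were labelled with 100 nM LysoTracker Red for 1 h before paraformaldehyde fixation.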

HUVEC [5] = assay: Flow cytometry assay of CLIC1 cell surface expression in suspended HUVEC; format: cell-based, human; settings: peptide 300 μM
fibronectin = settings: cited from earlier work
fibrinogen = settings: cited from earlier work

For `CC[C@H](C)[C@@H]1NC(=O)[C@H](CC(C)C)NC(=O)CNC(=O)[C@@H](N)CSSC[C@@H](C(=O)O)NC(=O)[C@H](CCC(=O)O)NC(=O)[C@H](CC(N)=O)NC(=O)[C@H](CCCCN)NC(=O)[C@H](CCC(N)=O)NC(=O)[C@H]([C@@H](C)CC)NC1=O` [CLT1] (H-CGLIIQKNEC-OH; disulfide 1-10), the “CLT1-induced cytotoxicity at 4°C” value (proliferating HUVEC; HUVEC cultured at 4°C versus 37°C, 150 μg/ml, 24 hours, LDH release) was “protected endothelial cells from CLT1-induced cytotoxicity”, the “cytotoxicity of CLT1 after CLIC1 knockdown” value (proliferating HUVEC; HUVEC, CLIC1 siRNA versus control siRNA, 24 hours, LDH release) was “significantly reduced” and the “earliest time at which cytotoxicity was detected” value (proliferating HUVEC; HUVEC, LDH release over time) was 3.5 h. For the same molecule, the “cytotoxicity in fibroblasts (LDH release)” value [1] was “little effect”, the “cytotoxicity in epithelial cells (LDH release)” value [2] was “little effect” and the Kd (CLIC1) was 10.2 µM. The “body weight of the mice” value ([3]; day 15 of the treatment study) was “remained unchanged”.
With `CO/C1=C\C(C)=C\[C@@H](C)[C@@H](O)[C@@H](C)C/C(C)=C/C=C/[C@H](OC)[C@@H]([C@@H](C)[C@@H](O)[C@H](C)[C@@]2(O)C[C@@H](O)[C@H](C)[C@@H](C(C)C)O2)OC1=O` [bafilomycin A1, reference compound] the “effect of pretreatment on CLT1 cytotoxicity (LDH release)” value (proliferating HUVEC; HUVEC, 20 nM bafilomycin A1 for 1 hour prior to CLT1 25 μg/ml for 24 hours) was “ameliorated cytotoxicity of CLT1”.
In the case of “CGLKIQKNEC (disulfide 1-10 (inferred)) [CLT1-IK1]”, the “LC3-II conversion (autophagy marker)” value (HUVEC [4]; HUVEC cytosolic fractions, 7 hours, 7.5–75 μg/ml, immunoblot) is reported as “did not induce” and the “lysosome dysfunction (cathepsin C and D leakage, lysotracker)” value (HUVEC [4]; HUVEC, 75 μg/ml 24 hours immunoblot, 10 μg/ml fluorescein-conjugated peptide, lysotracker) is reported as “did not induce”.
In the case of “CNAGESSKNC (disulfide 1-10 (inferred)) [CLT2, reference compound]”, the “tumor growth (tumor volume)” value ([3]; DU145 xenografts, n=12/treatment group) is reported as “no anti-angiogenic or anti-tumor effects”.
With GRADSP the “effect on CLIC1 cell surface localization induced by CLT1-fibronectin co-aggregates” value (HUVEC [5]) was “not by an inactive peptide”.
In the case of GRGDSP [reference compound], the “effect on cytotoxic function of CLT1” value (proliferating HUVEC; HUVEC, peptide 300 μM, 24 hours, LDH release) is reported as “inhibited the cytotoxic function of CLT1” and the “effect on CLIC1 cell surface localization induced by CLT1-fibronectin co-aggregates” value (HUVEC [5]) is reported as “partially inhibited”.
For anginex, the “aggregate formation when mixed with fibronectin” value (fibronectin) is listed as “form large insoluble aggregates” and the “aggregate formation when mixed with fibrinogen” value (fibrinogen) is listed as “form large insoluble aggregates”.
